Measured values from ChEMBL document CHEMBL1142698, “Synthesis and biological evaluation of novel naphthocarbazoles as potential anticancer agents” (J Med Chem, 2005).

How the values were obtained:
Format in all cases: functional, cell-based
L1210 = assay: In vitro antiproliferative activity against murine leukemia L1210 cells; details: Mus musculus
How it was run: (§1)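 Cells from ATCC grown in RPMI 1640 with 10% fetal calf serum, 2 mM L-glutamine, penicillin/streptomycin and 10 mM HEPES (pH 7.4). Continuous exposure to graded concentrations for four doubling times. MTT added, then 4 h at 37 °C, formazan dissolved in DMSO and optical density read. IC50 is the concentration halving optical density versus untreated controls, from nine serial dilutions in duplicate.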

DU-145 [1] = assay: In vitro antiproliferative activity against human prostate cancer DU145 cells; how it was run: as §1
HT-29 = assay: In vitro antiproliferative activity against human colon carcinoma HT-29 cells; how it was run: as §1
DU-145 [2] = assay: In vitro antiproliferative activity against human prostate cancer DU-145 cells; how it was run: as §1

IC50 (L1210) [µM]	IC50 (DU-145 [1]) [µM]	IC50 (HT-29) [µM]	IC50 (DU-145 [2]) [µM]	SMILES
3.9	6.8			CN1C(=O)c2c(c3c4cc(O)ccc4[nH]c3c3cc4ccccc4cc23)C1=O
1.26	2.31	3.69		CN1C(=O)c2c(c3c4ccccc4n(CC(O)CO)c3c3cc4ccccc4cc23)C1=O (centres undefined)
34	59.7	65.7		C=CCn1c2ccccc2c2c3c(c4cc5ccccc5cc4c21)C(=O)N(C)C3=O
0.036	0.108			CN(C)CCN1C(=O)c2c(c3c4cc(O)ccc4[nH]c3c3cc4ccccc4cc23)C1=O
5.2	4.7			CN1C(=O)c2c(c3c4ccc(O)cc4[nH]c3c3cc4ccccc4cc23)C1=O
1.5	4.5			CN(C)CCOc1ccc2c(c1)[nH]c1c3cc4ccccc4cc3c3c(c21)C(=O)N(C)C3=O
2.4				CN1C(=O)c2c(c3c4ccccc4n(CCN4CCOCC4)c3c3cc4ccccc4cc23)C1=O
0.51	1.11	5.5		O=C1c2c(c3c4ccc(O)cc4[nH]c3c3cc4ccccc4cc23)C(=O)N1CCNCCO
0.29	0.63	3.76		O=C1c2c(c3c4cc(O)ccc4[nH]c3c3cc4ccccc4cc23)C(=O)N1CCNCCO
10.1	5.6			CN1C(=O)c2c(c3c4ccc(O[Si](C)(C)C(C)(C)C)cc4[nH]c3c3cc4ccccc4cc23)C1=O
2.4	4.7			CN(C)CCn1c2ccccc2c2c3c(c4cc5ccccc5cc4c21)C(=O)N(C)C3=O
0.11	0.25			CN(C)CCN1C(=O)c2c(c3c4ccc(O)cc4[nH]c3c3cc4ccccc4cc23)C1=O
2.9			1.1	CN1C(=O)c2c(c3c4ccccc4[nH]c3c3cc4ccccc4cc23)C1=O
0.21	0.29			CN(C)CCN1C(=O)c2c(c3c4ccccc4[nH]c3c3cc4ccccc4cc23)C1=O
0.13	0.29	0.84		CN(C)CCCN1C(=O)c2c(c3c4cc(O)ccc4[nH]c3c3cc4ccccc4cc23)C1=O
0.2	0.0068	1.34		O=C1c2c(c3c4ccc(O)cc4[nH]c3c3cc4ccccc4cc23)C(=O)N1C(CO)CO
0.34	0.76	1.35		CN(C)CCCN1C(=O)c2c(c3c4ccc(O)cc4[nH]c3c3cc4ccccc4cc23)C1=O
1.19	2.13	2.88		O=C1c2c(c3c4cc(O)ccc4[nH]c3c3cc4ccccc4cc23)C(=O)N1C(CO)CO
0.14				COC1C(O)[C@@H](O)[C@H](n2c3c(Cl)cccc3c3c4c(c5c6cccc(Cl)c6[nH]c5c32)C(=O)NC4=O)O[C@@H]1CO (single isomer, unassigned) [REBECCAMYCIN]
